For data set [1], the target named is Synaptic vesicular amine transporter (Mus musculus, UniProt Q8BRU6). The data set is described as follows: Inhibition of VMAT2 in C57Bl/6J mouse striatal membranes assessed as reduction in [3H[-5HT uptake pre-incubated for 10 mins before [3H[-5HT addition and measured after 8 mins. The class given is cell membranes, Striatum, Membrane.
Data set [2] addresses 5-hydroxytryptamine receptor 2A (Homo sapiens, UniProt P28223). Briefly: biochemical. The class given is cell-based, HEK293.
The target of data set [3] is Sodium-dependent dopamine transporter (Homo sapiens, UniProt Q01959). The data set is described as follows: Displacement of [125I]RTI-55 from human DAT expressed in HEK293 cell membranes. Put shortly: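 Total particulate membranes from HEK-293 cells stably expressing hDAT, with [125I]RTI-55 at 40−60 pM. Nonspecific binding defined with 5 μM mazindol.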
The target in data set [4] is Sodium-dependent serotonin transporter (Homo sapiens, UniProt P31645). Briefly: Displacement of [125I]RTI-55 from human SERT expressed in HEK293 cell membranes.
Data set [5] addresses Sodium-dependent noradrenaline transporter (Homo sapiens, UniProt P23975). The data set is described as follows: Displacement of [125I]RTI-55 from human NET expressed in HEK293 cell membranes.
Data set [6] concerns HEK293. Briefly: Cytotoxicity in HEK293 cells expressing human VMAT2 assessed as reduction in cell viability at 10 uM incubated for 24 hrs by MTT assay. The class given is cell-based. The conditions noted are these: hek293, 24 h. Summed up: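 HEK-VMAT2 cells plated at 5 × 10^4 per well. Drugs added on day 2 to triplicate wells, all with 0.1% DMSO, for 24 h. MTT reagent then 2 h at 37 °C, solvent added, read at 590 nm. Values normalized to control cells. One-way ANOVA with post hoc test.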

For data set [7], the system named is HEK293. Briefly: Cytotoxicity in HEK293 cells expressing human VMAT2 assessed as reduction in cell viability at 1 uM incubated for 24 hrs by MTT assay. The class given is cell-based. The following applies: hek293, 24 h. Summed up:
(§1)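 HEK-293 cells stably expressing human VMAT2, seeded at 5 × 10^4 cells/well in DMEM with 10% FetalClone, penicillin/streptomycin and G418. On day 2, compound in DMEM was added to triplicate wells, with 0.1% DMSO in all conditions, for 24 h. MTT reagent was then added for 2 h at 37 °C, followed by solvent. Absorbance read at 590 nm, normalized to control cells, and analyzed by one-way ANOVA with Dunnett's test.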

In data set [8] the test system is HEK293. Briefly: Cytotoxicity in HEK293 cells expressing human VMAT2 assessed as reduction in cell viability at 3 uM incubated for 24 hrs by MTT assay. The class given is cell-based. The conditions noted are these: hek293, 24 h. Put shortly: as §1

By IC50 is commonly meant the concentration needed to halve the response being measured. Broadly, the Ki is the dissociation constant of the complex between target and ligand, obtained from inhibition or displacement. Higher therefore signals lower affinity.

Chain of Sodium-dependent noradrenaline transporter (P23975 whole entry): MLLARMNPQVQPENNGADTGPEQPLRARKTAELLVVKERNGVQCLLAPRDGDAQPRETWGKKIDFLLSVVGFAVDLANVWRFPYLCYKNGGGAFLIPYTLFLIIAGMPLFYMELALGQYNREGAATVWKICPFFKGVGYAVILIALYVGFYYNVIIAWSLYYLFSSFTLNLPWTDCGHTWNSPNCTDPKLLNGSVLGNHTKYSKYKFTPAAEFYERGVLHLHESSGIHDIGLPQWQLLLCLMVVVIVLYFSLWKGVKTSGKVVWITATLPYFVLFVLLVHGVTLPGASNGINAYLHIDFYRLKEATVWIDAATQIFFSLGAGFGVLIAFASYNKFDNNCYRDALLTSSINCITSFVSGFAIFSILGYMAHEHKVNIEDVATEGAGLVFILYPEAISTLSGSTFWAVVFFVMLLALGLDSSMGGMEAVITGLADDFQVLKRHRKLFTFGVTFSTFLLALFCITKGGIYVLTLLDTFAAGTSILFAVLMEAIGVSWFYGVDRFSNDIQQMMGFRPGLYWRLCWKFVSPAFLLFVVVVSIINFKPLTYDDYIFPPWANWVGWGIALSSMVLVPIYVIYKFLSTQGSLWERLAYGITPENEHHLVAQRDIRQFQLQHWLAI
Chain of Synaptic vesicular amine transporter (Q8BRU6 whole entry): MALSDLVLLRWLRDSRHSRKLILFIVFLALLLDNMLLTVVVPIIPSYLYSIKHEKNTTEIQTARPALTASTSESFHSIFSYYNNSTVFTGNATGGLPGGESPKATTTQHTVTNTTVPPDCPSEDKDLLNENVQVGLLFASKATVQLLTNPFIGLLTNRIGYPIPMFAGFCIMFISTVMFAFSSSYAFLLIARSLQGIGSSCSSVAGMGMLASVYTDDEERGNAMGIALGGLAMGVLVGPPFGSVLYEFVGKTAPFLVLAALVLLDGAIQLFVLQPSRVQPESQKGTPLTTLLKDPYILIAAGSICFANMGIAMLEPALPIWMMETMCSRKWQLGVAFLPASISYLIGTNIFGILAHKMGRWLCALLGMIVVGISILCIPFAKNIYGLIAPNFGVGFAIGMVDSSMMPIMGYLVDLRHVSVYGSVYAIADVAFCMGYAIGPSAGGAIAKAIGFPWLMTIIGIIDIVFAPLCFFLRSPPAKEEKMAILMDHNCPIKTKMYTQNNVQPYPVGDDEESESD
Chain of 5-hydroxytryptamine receptor 2A (P28223 whole entry): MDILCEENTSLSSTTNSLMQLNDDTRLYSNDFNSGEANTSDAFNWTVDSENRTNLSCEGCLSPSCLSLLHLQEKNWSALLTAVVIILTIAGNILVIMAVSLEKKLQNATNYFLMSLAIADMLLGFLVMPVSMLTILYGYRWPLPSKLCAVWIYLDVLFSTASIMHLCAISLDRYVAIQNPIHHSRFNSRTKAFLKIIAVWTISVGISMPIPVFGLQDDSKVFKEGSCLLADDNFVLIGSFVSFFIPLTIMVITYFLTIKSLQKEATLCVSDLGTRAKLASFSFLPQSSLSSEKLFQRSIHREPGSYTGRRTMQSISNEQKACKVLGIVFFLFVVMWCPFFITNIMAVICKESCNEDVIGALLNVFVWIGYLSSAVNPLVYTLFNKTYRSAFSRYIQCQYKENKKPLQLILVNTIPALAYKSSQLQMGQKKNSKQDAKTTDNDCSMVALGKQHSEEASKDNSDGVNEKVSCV
Chain of Sodium-dependent dopamine transporter (Q01959 whole entry): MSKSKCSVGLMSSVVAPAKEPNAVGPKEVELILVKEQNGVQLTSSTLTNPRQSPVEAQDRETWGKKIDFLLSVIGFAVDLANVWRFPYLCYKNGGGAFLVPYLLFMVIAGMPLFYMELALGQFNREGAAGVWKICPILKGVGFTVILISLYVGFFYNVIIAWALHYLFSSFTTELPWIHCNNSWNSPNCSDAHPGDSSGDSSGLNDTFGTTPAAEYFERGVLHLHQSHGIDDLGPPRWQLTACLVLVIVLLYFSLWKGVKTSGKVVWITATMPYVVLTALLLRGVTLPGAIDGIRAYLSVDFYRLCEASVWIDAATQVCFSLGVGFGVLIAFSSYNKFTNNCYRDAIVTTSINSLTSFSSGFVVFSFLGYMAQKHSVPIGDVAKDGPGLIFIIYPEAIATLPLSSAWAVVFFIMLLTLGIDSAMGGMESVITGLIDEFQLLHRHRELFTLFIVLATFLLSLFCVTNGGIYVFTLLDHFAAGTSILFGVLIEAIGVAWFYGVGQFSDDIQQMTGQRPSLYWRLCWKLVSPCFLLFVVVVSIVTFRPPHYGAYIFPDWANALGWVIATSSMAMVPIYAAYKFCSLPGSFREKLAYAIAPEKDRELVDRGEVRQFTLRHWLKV
Chain of Sodium-dependent serotonin transporter (P31645 whole entry): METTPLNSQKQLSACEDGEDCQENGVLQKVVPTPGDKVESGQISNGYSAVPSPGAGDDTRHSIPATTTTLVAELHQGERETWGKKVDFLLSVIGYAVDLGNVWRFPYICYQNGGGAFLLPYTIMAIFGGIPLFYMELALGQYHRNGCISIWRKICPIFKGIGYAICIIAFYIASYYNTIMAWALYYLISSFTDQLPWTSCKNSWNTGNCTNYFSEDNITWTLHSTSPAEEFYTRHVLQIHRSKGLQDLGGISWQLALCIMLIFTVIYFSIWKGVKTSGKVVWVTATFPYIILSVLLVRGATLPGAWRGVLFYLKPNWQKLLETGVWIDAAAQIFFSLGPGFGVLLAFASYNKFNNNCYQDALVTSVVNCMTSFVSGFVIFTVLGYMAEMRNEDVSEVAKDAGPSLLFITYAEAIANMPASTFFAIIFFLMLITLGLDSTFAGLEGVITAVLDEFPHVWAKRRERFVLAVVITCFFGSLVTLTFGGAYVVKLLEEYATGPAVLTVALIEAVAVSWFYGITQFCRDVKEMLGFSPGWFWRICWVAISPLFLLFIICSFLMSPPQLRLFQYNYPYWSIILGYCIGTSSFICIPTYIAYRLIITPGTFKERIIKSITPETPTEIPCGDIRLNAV

For the molecule `CCOC(=O)C1CN(CCn2c(=O)[nH]c3ccccc3c2=O)CCC1c1ccc(F)cc1` (single isomer, unassigned; (+)), in data set [1], the half-inhibitory concentration (IC50) amounted to 0.00339 µM. Also, the inhibitory constant (Ki) in data set [2] is greater than 10 µM; in data set [3], 2.44 µM; in data set [4], greater than 10 µM; in data set [5], greater than 10 µM. For the same molecule, the Activity entry in the data set on HEK293 [6] was “Non-Toxic”.
With `CN[C@@H]1C[C@H]2O[C@@](C)([C@@H]1OC)n1c3ccccc3c3c4c(c5c6ccccc6n2c5c31)C(=O)NC4` [STAUROSPORINE], the Activity is 45% in the data set on HEK293 [7] and 60% with HEK293 [8].

The record behind these values is ChEMBL document CHEMBL4196220, “Synthesis and Discovery of Arylpiperidinylquinazolines: New Inhibitors of the Vesicular Monoamine Transporter” (J Med Chem, 2018).
